# Bioassay records deposited in PubChem by The Scripps Research Institute Molecular Screening Center.
# NPY-Y2 antag – NPY-Y2 (human) receptor antagonism. NPY-Y2 expressing cells, antagonist mode. inhibition, % at 2.7 µM. actives 0.99% (n = 140,000)
# Target sequence (P49146 whole entry, looked up): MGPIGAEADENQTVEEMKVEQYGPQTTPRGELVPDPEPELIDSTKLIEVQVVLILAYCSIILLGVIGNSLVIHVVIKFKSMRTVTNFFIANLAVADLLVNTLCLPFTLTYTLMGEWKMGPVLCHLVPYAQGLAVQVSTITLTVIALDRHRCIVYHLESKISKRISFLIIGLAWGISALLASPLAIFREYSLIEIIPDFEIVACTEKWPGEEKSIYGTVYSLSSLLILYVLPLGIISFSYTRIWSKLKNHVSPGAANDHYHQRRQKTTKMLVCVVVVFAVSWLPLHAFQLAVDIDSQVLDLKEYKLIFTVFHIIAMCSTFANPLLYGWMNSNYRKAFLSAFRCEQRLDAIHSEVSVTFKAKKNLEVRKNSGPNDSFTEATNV
# NPY-Y2 PAM-ag – potentiators or agonists of human neuropeptide Y receptor Y2; P49146; cells expressing NPY-Y2, potentiator/agonist read-out; activation, % at 3.6 µM; actives 0.45% (n = 220,000); in the data active = activation above about 27%;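 also: cells stimulated with NPY near EC25 plus isoproterenol at EC100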
# NPY-Y1 PAM-ag – potentiates or activates human NPY-Y1 receptor | NPY-Y1 expressing cells, potentiator/agonist activation | activation, % at 3.6 µM | actives 0.37% (n = 220,000) | AID 1304; in the data active = activation above about 33%, passing the limit was not always enough;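 also: cells stimulated with NPY at EC10 then isoproterenol at EC100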
# Target sequence (P25929 whole entry, looked up): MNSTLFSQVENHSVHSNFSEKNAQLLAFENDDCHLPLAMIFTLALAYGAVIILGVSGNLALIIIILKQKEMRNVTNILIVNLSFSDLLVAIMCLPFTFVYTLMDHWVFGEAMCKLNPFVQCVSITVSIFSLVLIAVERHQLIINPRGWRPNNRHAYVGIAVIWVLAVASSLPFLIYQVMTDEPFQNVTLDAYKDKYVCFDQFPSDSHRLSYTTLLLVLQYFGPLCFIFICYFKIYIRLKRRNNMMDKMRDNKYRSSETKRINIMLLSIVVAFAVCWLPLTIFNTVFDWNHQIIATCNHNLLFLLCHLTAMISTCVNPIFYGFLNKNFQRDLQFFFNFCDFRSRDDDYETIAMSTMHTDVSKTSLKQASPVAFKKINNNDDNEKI
# NPY-Y1 antag – NPY-Y1 (human) receptor antagonism; P25929; HEK293-CNG Y1 cells, membrane potential fluorescence; NPY at EC95, then isoproterenol; inhibition, % at 3.6 µM; actives 1% (n = 200,000);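 active = inhibition above the campaign mean inhibition of all tested compounds plus 3 SD, cut at about 20% in these data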
#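 Material: HEK293 cells co-expressing NPY Y1 receptor and cyclic-nucleotide gated channel. Timing: compound incubation 1 h at room temperature, readout 45 min post-stimulation. Signal: fluorescence, membrane potential probe.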
# NPY1 antag conf – confirmation of human neuropeptide Y receptor Y1 antagonists | shares compounds with NPY-Y1 antag | HEK293-CNG NPY-Y1, membrane potential fluorescence, cAMP; NPY challenge against isoproterenol-raised cAMP | inhibition, % at 3.6 µM | actives 21% (n = 1,200); in the data active = inhibition above about 20%
# NPY-Y2 antag ct – human NPY-Y2 antagonism in NPY-Y1 counter-screen | shares compounds with NPY-Y1 antag | HEK293 NPY-Y2 CNG membrane potential fluorescence; cells given NPY, then isoproterenol | actives 28% (n = 1,200) | AID 1255 | inhibition, % at 3.6 µM
# NPY-Y1 pot conf – confirmation of human NPY-Y1 receptor potentiators or agonists. shares compounds with NPY-Y1 PAM-ag. cell-based NPY-Y1 potentiator/agonist assay. activation, % at 3.6 µM. actives 20% (n = 280). AID 1546; in the data active = activation above about 45%;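 also: cells challenged with NPY at its EC10 plus isoproterenol stimulus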
# NPY-Y2 counter – NPY-Y2 potentiation or agonism as NPY-Y1 counter-screen; shares compounds with NPY-Y1 PAM-ag; HEK293-CNG cells, membrane-potential fluorescence (FLIPR), 1536-well; activation, % at 3.6 µM; actives 20% (n = 280); AID 1649; in the data active = activation above about 33%
# NPY-Y1 ag – activates human NPY-Y1, counter-screen for NPY-Y1 potentiators. actives 50% (n = 280). shares compounds with NPY-Y1 PAM-ag. HEK293 Y1-CNGC, membrane potential fluorescence, agonist mode. activation, % at 3.6 µM;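 active = percent activation above the mean of DMSO-only control wells plus 3 SD of those wells, cut at about 18% in these data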;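 also: cells challenged with isoproterenol plus Ro 20-1724 with no NPY in test wells; Y1 agonism lowers isoproterenol-driven cAMP and reduces probe fluorescence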
# NPY-Y2 ag – counter-screen for NPY-Y1 potentiators or agonists: agonists of NPY-Y2; HEK293 Y2-CNGC, membrane potential fluorescence, agonist mode; actives 67% (n = 280); shares compounds with NPY-Y1 PAM-ag; activation, % at 3.6 µM;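 active = activation above the solvent-only control wells' mean plus 3 SD, cut at about 11% in these data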;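 also: agonism lowers cAMP so well fluorescence drops in active wells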
# CNGC counter – blocks cyclic nucleotide gated channel in NPY-Y1 counter-screen; shares compounds with NPY-Y1 PAM-ag; HEK293-CNG parental, isoproterenol cAMP, membrane potential fluorescence; inhibition, % at 3.6 µM; actives 42% (n = 280);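 active = inhibition above the mean of stimulated solvent-only control wells plus 3 SD, cut at about 22% in these data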
# NPY-Y2 confirm – human NPY-Y2 potentiation or agonism, confirmation | cell-based NPY-Y2 potentiator/agonist assay | actives 20% (n = 450) | activation, % at 3.6 µM | shares compounds with NPY-Y2 PAM-ag; in the data active = activation above about 33%
# NPY-Y1 potentiator – NPY-Y1 potentiation or agonism as NPY-Y2 counter-screen; shares compounds with NPY-Y2 PAM-ag; Y1 HEK293-CNG cells, membrane potential fluorescence; activation, % at 3.6 µM; actives 20% (n = 450); AID 1651; in the data active = activation above about 45%;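 also: cells stimulated with submaximal NPY then isoproterenol with phosphodiesterase inhibitor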
# NPY-Y1 ag 2 – human NPY-Y1 agonism as NPY-Y2 potentiator counter-screen; AID 1702; activation, % at 3.6 µM; shares compounds with NPY-Y2 PAM-ag; actives 37% (n = 450); HEK293 Y1-CNGC, membrane potential fluorescence;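 active = activation above the mean of DMSO-only control wells plus 3 SD, cut at about 18% in these data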;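 also: cells stimulated with 1 µM isoproterenol plus the PDE inhibitor Ro 20-1724; Y1 agonists lower the membrane potential dye signal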
# CNGC inhibitor – blocks CNG channel activity, counter-screen for NPY-Y2 potentiators; shares compounds with NPY-Y2 PAM-ag; inhibition, % at 3.6 µM; actives 32% (n = 450); HEK293-CNG parental, isoproterenol cAMP, membrane potential fluorescence;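 active = inhibition above the control-well mean plus 3 SD of those wells, cut at about 22% in these data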
# Y2 agonist ctr – counter-screen for NPY-Y2 potentiators: agonists of human NPY-Y2; shares compounds with NPY-Y2 PAM-ag; HEK293 Y2/CNGC cells, membrane potential fluorescence, agonist mode; activation, % at 3.6 µM; actives 56% (n = 450);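 active = activation above the mean of solvent-only control wells plus 3 SD, cut at about 10% in these data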;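 also: cells stimulated by isoproterenol with no NPY added so direct agonism is tested; agonism lowers probe fluorescence through less cAMP and CNG channel opening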
# Hits are given with their value; 0 = inactive; - = no result given. In the library only some 1.9% were active in any assay of this set; here they are far more common. Rule as the data show it, unless noted: active = inhibition above about 17%; inactive = the rest.
SMILES,NPY-Y2 antag,NPY-Y2 PAM-ag,NPY-Y1 PAM-ag,NPY-Y1 antag,NPY-Y1 pot conf,NPY-Y2 counter,NPY-Y1 ag,NPY-Y2 ag,CNGC counter,others
CC(NC(=O)Nc1nnc(C(F)(F)F)s1)(C(F)(F)F)C(F)(F)F,0,57.6,0,42.5,-,-,-,-,-,NPY1 antag conf=27.3;NPY-Y2 antag ct=0;NPY-Y2 confirm=0;NPY-Y1 potentiator=0;NPY-Y1 ag 2=0;CNGC inhibitor=0;Y2 agonist ctr=0
COc1ccc(-c2csc(N(CCc3ccccc3)C(=O)COc3ccccc3)n2)cc1,0,0,0,32,-,-,-,-,-,NPY1 antag conf=0;NPY-Y2 antag ct=0
OC(CNC1Cc2ccccc2C1)COc1ccc(Cl)cc1 (stereo not given),-,0,45.4,-,0,0,17.4,15.6,0,
CN(CC(CC(=O)Nc1nncs1)c1ccccc1)S(=O)(=O)c1ccccc1 (stereo not given),0,0,0,0,-,-,-,-,-,
CCOC(=O)N1CCN(C(=O)CSCC(=O)Nc2nc(-c3ccc(-c4ccccc4)cc3)cs2)CC1,0,33.5,0,21.1,-,-,-,-,-,NPY1 antag conf=0;NPY-Y2 antag ct=0;NPY-Y2 confirm=0;NPY-Y1 potentiator=0;NPY-Y1 ag 2=0;CNGC inhibitor=0;Y2 agonist ctr=0
CC1c2[nH]c3ccccc3c2CCN1C(=O)Nc1ccccc1 (stereo not given),0,0,47.1,0,0,0,0,0,0,
Cc1ccccc1-n1nc(C(=O)c2cccs2)cc(-c2nc3ccccc3[nH]2)c1=N,0,0,47.9,0,73.1,64.8,61.6,66.1,61.7,
COc1ccc(-n2nc(C(=O)c3cccs3)cc(-c3nc4ccccc4[nH]3)c2=N)cc1,0,0,0,0,-,-,-,-,-,
O=C(CSCc1ccccc1)Nc1ccc2c(c1)OCO2,0,0,0,0,-,-,-,-,-,
Cc1ccc(-n2ncc(C(=O)Nc3cc(Cl)ccc3Cl)c2C2CCNCC2)cc1,-,0,0,0,-,-,-,-,-,
C/C(=N\NC(=S)NCCc1ccccc1)c1ccc(Cl)cc1,0,0,0,0,-,-,-,-,-,
COC(=O)c1sc(-c2ccc(C(C)(C)C)cc2)cc1NC(=O)c1ccccc1C(=O)O,-,0,63.1,-,45.5,0,38.7,12.3,23.6,
CCOc1ccc(-n2c(O)c(/C=N/NC(=O)C3COc4ccccc4O3)c3ccccc3c2=O)cc1 (stereo not given),0,0,0,0,-,-,-,-,-,
O=C(CSCSCC(=O)Nc1ccc2c(c1)OCO2)Nc1ccc2c(c1)OCO2,0,0,46.1,0,0,0,0,0,0,
COC(=O)C1=C(C)NC(C)=C(C(=O)OC)C1c1ccc(OC(=O)c2oc3ccccc3c2C)c(OC)c1,0,0,0,0,-,-,-,-,-,
Cc1ccc(NC(=O)c2noc3c2CCCCC3)cc1C,0,0,49.1,0,0,0,0,0,0,
CCOc1ccc(Oc2c(/C=N/NC(N)=O)c(C)nn2-c2ccccc2)cc1,0,0,0,0,-,-,-,-,-,
CCNCc1ccc(OCc2ccccc2F)c(OC)c1,-,0,0,0,-,-,-,-,-,
COCC(=O)Nc1ccccc1Br,0,0,0,0,-,-,-,-,-,
COc1ccc(NC(C)=O)cc1NC(=O)c1ccc(Cl)cc1,-,0,0,0,-,-,-,-,-,
COc1ccc(NC(=O)CCC2CCCCC2)cc1S(=O)(=O)N1CCCCC1,0,0,0,0,-,-,-,-,-,
CC(C)C(C)NC(=O)CN1C(=O)NC2(CCCc3ccccc32)C1=O (stereo not given),-,0,0,0,-,-,-,-,-,
O=C(NC1CCCC1)C(c1cccs1)N(Cc1ccco1)C(=O)Cn1nnc(-c2cccs2)n1 (stereo not given),0,0,0,0,-,-,-,-,-,
CC(C)OC(=O)c1c(N)n(CCCN2CCOCC2)c2nc3ccccc3nc12,0,0,0,0,-,-,-,-,-,
CC1COC(Cn2c3ccccc3c3ccccc32)O1 (stereo not given),-,0,0,-,-,-,-,-,-,
SMILES,NPY-Y2 antag,NPY-Y2 PAM-ag,NPY-Y1 PAM-ag,NPY-Y1 antag,NPY-Y1 pot conf,NPY-Y2 counter,NPY-Y1 ag,NPY-Y2 ag,CNGC counter,others
O=C(CN(C(=O)c1ccccc1Cl)N1C(=O)CCCC1=O)c1ccc(Cl)cc1,-,0,0,0,-,-,-,-,-,
CC(C)(C)NCc1cc(Cl)ccc1OCc1ccccc1F,-,31.5,0,24.0,-,-,-,-,-,NPY1 antag conf=0;NPY-Y2 antag ct=0;NPY-Y2 confirm=0;NPY-Y1 potentiator=0;NPY-Y1 ag 2=0;CNGC inhibitor=0;Y2 agonist ctr=0
CCCOC(=O)c1c(-c2ccc(C)cc2C)csc1NC(=O)C1C2CCC(O2)C1C(=O)O (stereo not given),0,0,47.5,0,0,0,18.4,13.0,0,
Nc1ccc(Br)c2c1C(=O)c1ccccc1C2=O,0,0,0,0,-,-,-,-,-,
O=C(CN1C(=O)NC(c2ccccc2)(c2ccccc2)C1=O)c1c[nH]c2ccccc12,-,0,39.6,0,0,0,33.7,21.3,29.2,
Cc1ccc(-n2ncc(C(=O)Nc3cc(Cl)cc(Cl)c3)c2C2CCNCC2)cc1C,-,50.8,0,33.5,-,-,-,-,-,NPY1 antag conf=0;NPY-Y2 antag ct=0;NPY-Y2 confirm=48.3;NPY-Y1 potentiator=61.6;NPY-Y1 ag 2=0;CNGC inhibitor=26.4;Y2 agonist ctr=31.2
COC(=O)CSc1nc2ccc(N)cc2s1,-,0,45.0,0,91.8,67.1,71.2,63.5,84.9,
CC1(C)Cc2c(cnn2-c2ccccc2)-c2c1c1ccccc1n2CC(O)CBr (stereo not given),0,0,49.9,0,0,0,0,11.9,0,
COC(=O)COc1ccc(/C=C2/NC(=O)N(CC(=O)OC)C2=O)cc1,-,0,49.1,0,117.6,89.8,102.9,89.1,96.4,
